Active and inactive are the calls of the source. No cut-off for these calls is given here.
Legend:
MCF7 [1] = experiment: Cytotoxicity against human MCF7 cells at 10^-6 M after 72 hrs by MTS assay; type: functional; conditions: MCF7, 72 h, read-out: GI
K562 [2] = experiment: Cytotoxicity against human K562 cells at 10^-5 M after 72 hrs by MTS assay; type: functional; conditions: K562, 72 h, read-out: GI
Procedure, shortened: (§1)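 Cells grown in RPMI with 10% fetal calf serum, penicillin, streptomycin and fungizone under 5% CO₂. Plated in 96-well plates and dosed 24 h later with compound in DMSO (1% final DMSO; controls got DMSO alone). After 72 h, MTS was added for 3 h at 37 °C and A490 read. Inhibition = (1 − OD treated/OD control) × 100, in triplicate.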

HCT-15 [3] = experiment: Cytotoxicity against human HCT15 cells at 10^-5 M after 72 hrs by MTS assay; type: functional; conditions: HCT-15, 72 h, read-out: GI; procedure, shortened: as §1
SK-OV-3 [4] = experiment: Cytotoxicity against human SKOV3 cells at 10^-5 M after 72 hrs by MTS assay; type: functional; conditions: SK-OV-3, 72 h, read-out: GI
Procedure, shortened: (§2)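 Preliminary screen at 10^-5 and 10^-6 M. Cells were grown in RPMI with 10% fetal calf serum plus penicillin, streptomycin and fungizone under 5% CO₂, plated in 96-well plates, and dosed 24 h later from DMSO stocks (1% DMSO final, same in controls). After 72 h, MTS was added for 3 h at 37 °C and absorbance read at 490 nm. Inhibition was calculated as (1 − OD treated/OD control) × 100, in triplicate.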

SF-268 [5] = experiment: Cytotoxicity against human SF268 cells at 10^-5 M after 72 hrs by MTS assay; type: functional; conditions: SF-268, 72 h, read-out: GI; procedure, shortened: as §2
OVCAR-8 [6] = experiment: Cytotoxicity against human OVCAR8 cells at 10^-6 M after 72 hrs by MTS assay; type: functional; conditions: OVCAR-8, 72 h, read-out: GI; procedure, shortened: as §2
HCT-116 [7] = experiment: Cytotoxicity against human HCT116 cells at 10^-5 M after 72 hrs by MTS assay; type: functional; conditions: HCT-116, 72 h, read-out: GI; procedure, shortened: as §1
HL-60 [8] = experiment: Cytotoxicity against human HL60 cells at 10^-6 M after 72 hrs by MTS assay; type: functional; conditions: HL-60, 72 h, read-out: GI; procedure, shortened: as §1
SK-OV-3 [9] = experiment: Antiproliferative activity against human SKOV3 cells after 72 hrs by MTS assay; type: functional, cell-based; conditions: SK-OV-3, 72 h
Procedure, shortened: (§3)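 Cell lines grown in RPMI with 10% fetal calf serum plus penicillin, streptomycin and fungizone under 5% CO2. Compounds in DMSO (1% final; controls got DMSO alone) were added 24 h after plating. After 72 h exposure, MTS was added for 3 h at 37 °C and A490 read. Inhibition = (1 − OD treated/OD control)×100, in triplicate. IC50s came from separate duplicate dose-response experiments.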

PC-3 [10] = experiment: Antiproliferative activity against human PC3 cells after 72 hrs by MTS assay; type: functional, cell-based; conditions: PC-3, 72 h; procedure, shortened: as §3
OVCAR-8 [11] = experiment: Cytotoxicity against human OVCAR8 cells at 10^-5 M after 72 hrs by MTS assay; type: functional; conditions: OVCAR-8, 72 h, read-out: GI; procedure, shortened: as §2
Ovis aries [12] = species on record: Ovis aries; experiment: Inhibition of sheep brain tubulin polymerization at 10 uM
Procedure, shortened: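 Microtubule protein from sheep brain, purified by two assembly/disassembly cycles (37 °C/0 °C), in 100 mM MES pH 6.6, 1 mM EGTA, 0.5 mM MgCl₂. Compounds in DMSO were tested at a single concentration, with incubation at 37 °C for 10 min and then 0 °C for 5 min before measuring assembly rate, following a modified Guénard protocol.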

K562 [13] = experiment: Antiproliferative activity against human K562 cells after 72 hrs by MTS assay; type: functional, cell-based; conditions: K562, 72 h; procedure, shortened: as §3
A549 [14] = experiment: Cytotoxicity against human A549 cells at 10^-6 M after 72 hrs by MTS assay; type: functional; conditions: A549, 72 h, read-out: GI; procedure, shortened: as §1
HCT-116 [15] = experiment: Cytotoxicity against human HCT116 cells at 10^-6 M after 72 hrs by MTS assay; type: functional; conditions: HCT-116, 72 h, read-out: GI; procedure, shortened: as §1
[16] = Cytotoxicity against human HL60R cells at 10^-6 M after 72 hrs by MTS assay; type: functional; conditions: read-out: GI; procedure, shortened: as §1
PC-3 [17] = experiment: Cytotoxicity against human PC3 cells at 10^-5 M after 72 hrs by MTS assay; type: functional; conditions: PC-3, 72 h, read-out: GI; procedure, shortened: as §2
[18] = Cytotoxicity against human MDA231 cells at 10^-6 M after 72 hrs by MTS assay; type: functional; conditions: MDA-MB-231, 72 h, read-out: GI; procedure, shortened: as §2
[19] = Cytotoxicity against human HL60R cells at 10^-5 M after 72 hrs by MTS assay; type: functional, HL-60; conditions: read-out: GI; procedure, shortened: as §1
MIA PaCa-2 [20] = experiment: Cytotoxicity against human MIAPaCa2 cells at 10^-5 M after 72 hrs by MTS assay; type: functional; conditions: MIA PaCa-2, 72 h, read-out: GI
SK-OV-3 [21] = experiment: Cytotoxicity against human SKOV3 cells at 10^-6 M after 72 hrs by MTS assay; type: functional; conditions: SK-OV-3, 72 h, read-out: GI; procedure, shortened: as §2
[22] = Antiproliferative activity against human HL60R cells after 72 hrs by MTS assay; type: functional, cell-based
OVCAR-8 [23] = experiment: Antiproliferative activity against human OVCAR8 cells after 72 hrs by MTS assay; type: functional, cell-based; conditions: OVCAR-8, 72 h; procedure, shortened: as §3
K562 [24] = experiment: Cytotoxicity against human K562 cells at 10^-6 M after 72 hrs by MTS assay; type: functional; conditions: K562, 72 h, read-out: GI; procedure, shortened: as §1
PC-3 [25] = experiment: Cytotoxicity against human PC3 cells at 10^-6 M after 72 hrs by MTS assay; type: functional; conditions: PC-3, 72 h, read-out: GI; procedure, shortened: as §2
SF-268 [26] = experiment: Antiproliferative activity against human SF268 cells after 72 hrs by MTS assay; type: functional, cell-based; conditions: SF-268, 72 h; procedure, shortened: as §3
A549 [27] = experiment: Cytotoxicity against human A549 cells at 10^-5 M after 72 hrs by MTS assay; type: functional; conditions: A549, 72 h, read-out: GI; procedure, shortened: as §1
HCT-15 [28] = experiment: Cytotoxicity against human HCT15 cells at 10^-6 M after 72 hrs by MTS assay; type: functional; conditions: HCT-15, 72 h, read-out: GI; procedure, shortened: as §1
HL-60 [29] = experiment: Antiproliferative activity against human HL60 cells after 72 hrs by MTS assay; type: functional, cell-based; conditions: HL-60, 72 h; procedure, shortened: as §3
HT-29 [30] = experiment: Cytotoxicity against human HT-29 cells at 10^-5 M after 72 hrs by MTS assay; type: functional; conditions: HT-29, 72 h, read-out: GI; procedure, shortened: as §1
SF-268 [31] = experiment: Cytotoxicity against human SF268 cells at 10^-6 M after 72 hrs by MTS assay; type: functional; conditions: SF-268, 72 h, read-out: GI; procedure, shortened: as §2
[32] = Cytotoxicity against human MDA231 cells at 10^-5 M after 72 hrs by MTS assay; type: functional; conditions: MDA-MB-231, 72 h, read-out: GI; procedure, shortened: as §2
HL-60 [33] = experiment: Cytotoxicity against human HL60 cells at 10^-5 M after 72 hrs by MTS assay; type: functional; conditions: HL-60, 72 h, read-out: GI; procedure, shortened: as §1
HT-29 [34] = experiment: Cytotoxicity against human HT-29 cells at 10^-6 M after 72 hrs by MTS assay; type: functional; conditions: HT-29, 72 h, read-out: GI; procedure, shortened: as §1
[35] = Antiproliferative activity against human MDA231 cells after 72 hrs by MTS assay; type: functional, cell-based; conditions: MDA-MB-231, 72 h; procedure, shortened: as §3
MCF7 [36] = experiment: Cytotoxicity against human MCF7 cells at 10^-5 M after 72 hrs by MTS assay; type: functional; conditions: MCF7, 72 h, read-out: GI
HCT-15 [37] = experiment: Antiproliferative activity against human HCT15 cells after 72 hrs by MTS assay; type: functional, cell-based; conditions: HCT-15, 72 h; procedure, shortened: as §3
MIA PaCa-2 [38] = experiment: Cytotoxicity against human MIAPaCa2 cells at 10^-6 M after 72 hrs by MTS assay; type: functional; conditions: MIA PaCa-2, 72 h, read-out: GI
Ovis aries [39] = species on record: Ovis aries; experiment: Inhibition of sheep brain tubulin polymerization at 17 uM

IC50 (SK-OV-3 [9]) | IC50 (PC-3 [10]) | tubulin polymerization inhibition call (active/not active) (Ovis aries [12]) | IC50 (K562 [13]) | Compound | inhibition of growth at 1 µM (MCF7 [1]) | inhibition of growth at 10 µM (K562 [2]) | inhibition of growth at 10 µM (HCT-15 [3]) | inhibition of growth at 10 µM (SK-OV-3 [4]) | inhibition of growth at 10 µM (SF-268 [5]) | inhibition of growth at 1 µM (OVCAR-8 [6]) | inhibition of growth at 10 µM (HCT-116 [7]) | inhibition of growth at 1 µM (HL-60 [8]) | inhibition of growth at 10 µM (OVCAR-8 [11]) | inhibition of growth at 1 µM (A549 [14]) | inhibition of growth at 1 µM (HCT-116 [15]) | inhibition of growth at 1 µM [16] | inhibition of growth at 10 µM (PC-3 [17]) | inhibition of growth at 1 µM [18] | inhibition of growth at 10 µM [19] | inhibition of growth at 10 µM (MIA PaCa-2 [20]) | other results
70 nM | 270 nM | inactive | 180 nM | COc1ccc(C(=C(COC(C)=O)COC(C)=O)c2cc(OC)c(OC)c(OC)c2)cc1O | 5% | 78% | 77% | 84% | 71% | 0% | 59% | 15% | 94% | 1% | 0% | 1% | 78% | 0% | 90% | 51% | inhibition of growth at 1 µM (SK-OV-3 [21]): 71%; IC50 [22]: 2720 nM; IC50 (OVCAR-8 [23]): 1900 nM; inhibition of growth at 1 µM (K562 [24]): 25%; inhibition of growth at 1 µM (PC-3 [25]): 14%; IC50 (SF-268 [26]): 970 nM; inhibition of growth at 10 µM (A549 [27]): 67%; inhibition of growth at 1 µM (HCT-15 [28]): 18%; IC50 (HL-60 [29]): 680 nM; inhibition of growth at 10 µM (HT-29 [30]): 63%; inhibition of growth at 1 µM (SF-268 [31]): 16%; inhibition of growth at 10 µM [32]: 75%; inhibition of growth at 10 µM (HL-60 [33]): 74%; inhibition of growth at 1 µM (HT-29 [34]): 0%; IC50 [35]: 1030 nM; inhibition of growth at 10 µM (MCF7 [36]): 34%; IC50 (HCT-15 [37]): 680 nM; inhibition of growth at 1 µM (MIA PaCa-2 [38]): 0%
– | – | inactive | – | COc1ccc(C(=C(CO)CO)c2cc(OC)c(OC)c(OC)c2)cc1O | – | – | – | – | – | – | – | – | – | – | – | – | – | – | – | – | inhibition (Ovis aries [39]): Active
6510 nM | 690 nM | – | 450 nM | COc1ccc(/C(=C2\O[C@@H]([C@H](O)CO)[C@H]3OC(C)(C)O[C@@H]23)c2cc(OC)c(OC)c(OC)c2)cc1O | 0% | 90% | 82% | 81% | 73% | 1% | 58% | 10% | 95% | 0% | 1% | 12% | 77% | 0% | 95% | 58% | inhibition of growth at 1 µM (SK-OV-3 [21]): 6%; IC50 [22]: 1490 nM; IC50 (OVCAR-8 [23]): 2970 nM; inhibition of growth at 1 µM (K562 [24]): 15%; inhibition of growth at 1 µM (PC-3 [25]): 0%; IC50 (SF-268 [26]): 1100 nM; inhibition of growth at 10 µM (A549 [27]): 58%; inhibition of growth at 1 µM (HCT-15 [28]): 11%; IC50 (HL-60 [29]): 820 nM; inhibition of growth at 10 µM (HT-29 [30]): 8%; inhibition of growth at 1 µM (SF-268 [31]): 16%; inhibition of growth at 10 µM [32]: 69%; inhibition of growth at 10 µM (HL-60 [33]): 79%; inhibition of growth at 1 µM (HT-29 [34]): 6%; IC50 [35]: 610 nM; inhibition of growth at 10 µM (MCF7 [36]): 43%; IC50 (HCT-15 [37]): 630 nM; inhibition of growth at 1 µM (MIA PaCa-2 [38]): 5%

From ChEMBL document CHEMBL1828575, “Design, synthesis and antiproliferative activities of biarylolefins based on polyhydroxylated and carbohydrate scaffolds” (Eur J Med Chem, 2011)
